This is an account of results in ChEMBL document CHEMBL4725336, “Anti-cancer potential of (1,2-dihydronaphtho[2,1-b]furan-2-yl)methanone derivatives” (Bioorg Med Chem Lett, 2020).

Data set [1] deals with MDA-MB-468. Briefly: Antiproliferative activity against human MDA-MB-468 cells assessed as inhibition of cell proliferation by MTT assay. It is filed as functional. As to conditions: read-out: LD50 (the source's name). In a few lines:
(§1)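 MTT proliferation assay; cells exposed to compounds across 0-50 μM; LD50 derived from dose-dependent survival. Triple-negative MDA-MB-468, MDA-MB-231 and 4T1, ER+/PR+ MCF-7, and non-cancerous lung fibroblast WI-38 tested.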

Data set [2] concerns MCF7. Briefly: Antiproliferative activity against human MCF7 cells assessed as inhibition of cell proliferation by MTT assay. The class given is functional. The note with it: read-out: LD50 (the source's name). The method in brief: as §1
The nature of data set [3]: Selectivity index, ratio of LD50 for human WI-38 cells to LD50 for human MCF7 cells assessed as inhibition of cell proliferation by MTT assay. The note with it: WI-38 cells and MCF7 cells, read-out: Selectivity Index. The class given is toxicity. The method in brief:
(§2)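 MTT proliferation assay on cells treated with 0–50 μM. LD50 was derived for each cell line, and the selectivity index was calculated as WI-38 LD50 divided by cancer-cell LD50.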

Data set [4] is described as follows: Cytotoxicity against human WI-38 cells assessed as inhibition of cell proliferation by MTT assay. As to conditions: read-out: LD50 (the source's name). It is filed as cell-based. In a few lines:
as §1

Data set [5] can be described thus: Selectivity index, ratio of LD50 for human WI-38 cells to LD50 for human MDA-MB-468 cells assessed as inhibition of cell proliferation by MTT assay. It is filed as toxicity. The note with it: WI-38 cells and MDA-MB-468 cells, read-out: Selectivity Index. The method in brief:
as §2

Data set [6] is described as follows: Selectivity index, ratio of LD50 for human WI-38 cells to LD50 for mouse 4T1 cells assessed as inhibition of cell proliferation by MTT assay. In a few lines:
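Selectivity index computed as MTT-derived LD50 in non-cancerous WI-38 lung fibroblasts divided by LD50 in the cancer line (cells exposed to 0-50 μM).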

The subject of data set [7] is 4T1. Briefly: Antiproliferative activity against mouse 4T1 cells assessed as inhibition of cell proliferation by MTT assay. The class given is functional. The note with it: read-out: LD50 (the source's name). In a few lines:
as §1

For data set [8], the system named is MDA-MB-231. Briefly: Antiproliferative activity against human MDA-MB-231 cells assessed as inhibition of cell proliferation by MTT assay. The class given is functional. The note with it: read-out: LD50 (the source's name). In a few lines: as §1
The nature of data set [9]: Selectivity index, ratio of LD50 for human WI-38 cells to LD50 for human MDA-MB-231 cells assessed as inhibition of cell proliferation by MTT assay. The class given is toxicity. The note with it: WI-38 cells and MDA-MB-231 cells, read-out: Selectivity Index.

Turning to `O=C(c1ccccc1)[C@H]1Oc2ccc3ccccc3c2[C@@H]1c1ccc2ccccc2c1`, the CC50 was determined as 23 µM in data set [1], 28 µM in data set [2] and 59 µM in [4]. Moreover, the selectivity ratio came out at 2.1 in data set [3] and 2.56 in [5].
Turning to `O=C(c1ccccc1)[C@H]1Oc2ccc3ccccc3c2[C@@H]1c1ccc(O)cc1`, the values for the CC50 in data set [1], in data set [2] and in [4] were 81 µM, 77 µM and 115 µM, respectively. The values for the selectivity ratio in [3] and in data set [5] were 1.49 and 1.42, respectively.
With `Cc1ccc([C@H]2c3c(ccc4ccccc34)O[C@@H]2C(=O)c2ccccc2)cc1`, the values for the CC50 in data set [1], in data set [2] and in [4] were 63 µM, 71 µM and 72 µM, respectively. Besides, the results for the selectivity ratio in data set [3] and in [5] were 1.01 and 1.14, respectively.
Consider `CCC[C@H]1c2c(ccc3ccccc23)O[C@@H]1C(=O)c1ccccc1`, for which the CC50 in data set [1] was found to be 69 µM; in [2], 74 µM; in [4], 79 µM. Besides, the values for the selectivity ratio in data set [3] and in data set [5] were 1.07 and 1.14, respectively.
Taken in the same sequence, the figures for `O=C(c1ccccc1)[C@H]1Oc2ccc3ccccc3c2[C@@H]1c1ccc(Cl)cc1` were 87 µM, 91 µM, 96 µM, 1.05 and 1.1.
Consider `COc1cc([C@@H]2c3cc4c(cc3[C@@H](O[C@@H]3O[C@@H]5CO[C@@H](C)O[C@H]5[C@H](O)[C@H]3O)[C@H]3COC(=O)[C@H]23)OCO4)cc(OC)c1O` [ETOPOSIDE], for which the CC50 turned out to be 27.9 µM in [1], 45.3 µM in data set [2] and 29.6 µM in [4]. In addition, the results for the selectivity ratio in data set [3] and in [5] were 0.65 and 1.06, respectively.
Consider `N#Cc1ccc([C@H]2c3c(ccc4ccccc34)O[C@@H]2C(=O)c2ccccc2)cc1`, for which the CC50 in [1] amounted to 53 µM; in data set [2], 51 µM; in data set [4], 72 µM. Further, the selectivity ratio came to 1.41 in data set [3] and 1.35 in data set [5].
As to `O=C(c1ccccc1)[C@H]1Oc2ccc3cc(Br)ccc3c2[C@@H]1c1ccccc1`, the CC50 was found to be 18 µM in data set [1]; 19 µM in data set [2]; 24 µM in [7]; 52 µM in data set [4]; 22 µM in data set [8]. Moreover, the “Selectivity Index” value in data set [6] was 2.16. In addition, the selectivity ratio came to 2.74 in [3], 2.36 in data set [9] and 2.89 in data set [5].
Turning to `O=C(c1ccco1)[C@H]1Oc2ccc3cc(Br)ccc3c2[C@@H]1c1ccccc1`, the CC50 in [1] is 68 µM; in data set [2], 72 µM; in [4], 92 µM. Moreover, the selectivity ratio in data set [3] was found to be 1.28; in data set [5] it was 1.35.
For `O=C(c1ccccc1)[C@@H]1Cc2c(ccc3cc(Br)ccc23)O1`, the values for the CC50 in data set [1], in [2] and in [4] were 32 µM, 54 µM and 73 µM, respectively. Besides, the figures for the selectivity ratio in [3] and in [5] were 1.35 and 2.28, respectively.
Regarding `COc1ccc([C@H]2c3c(ccc4ccccc34)O[C@@H]2C(=O)c2ccccc2)cc1`, the CC50 in [1] amounted to 118 µM; in data set [2], 84 µM; in data set [4], 83 µM. Besides, the selectivity ratio in data set [3] was 0.98; in [5] it was 0.7.
As to `COc1cc([C@H]2c3c(ccc4ccccc34)O[C@@H]2C(=O)c2ccccc2)cc(OC)c1OC`, the CC50 in data set [1] came out at 88 µM; in [2] it was 86 µM; in [4], 128 µM. In addition, the results for the selectivity ratio in data set [3] and in data set [5] were 1.49 and 1.45, respectively.
In the case of `N#Cc1ccc(C(=O)[C@H]2Oc3ccc4ccccc4c3[C@@H]2c2ccc3ccccc3c2)cc1`, the CC50 in data set [1] amounted to 54 µM; in data set [2], 57 µM; in data set [4] it was 88 µM. Also, the figures for the selectivity ratio in data set [3] and in data set [5] were 1.54 and 1.63, respectively.
As to `CC(=O)[C@@H]1Cc2c(ccc3ccccc23)O1`, the CC50 in data set [1] is 22 µM; in data set [2], 26 µM; in data set [4] it was 47 µM. Besides, the selectivity ratio amounted to 1.8 in data set [3] and 2.13 in data set [5].
As for `O=C(c1ccccc1)[C@H]1Oc2ccc3ccccc3c2[C@@H]1c1ccccc1`, the CC50 in [1] turned out to be 72 µM; in data set [2], 68 µM; in data set [4] it was 89 µM. Also, the selectivity ratio in data set [3] worked out at 1.3; in data set [5], 1.24.
For the molecule `O=C(c1ccc(Br)cc1)[C@@H]1Cc2c(ccc3ccccc23)O1`, the CC50 in data set [1] amounted to 18 µM; in data set [2], 21 µM; in data set [7], 25 µM; in [4], 56 µM; in data set [8], 23 µM. Besides, the “Selectivity Index” value in data set [6] is given as 2.24. In addition, the selectivity ratio came to 2.66 in [3], 2.43 in data set [9] and 3.11 in data set [5].
For the molecule `C[C@H]1c2c(ccc3ccccc23)O[C@@H]1C(=O)c1ccccc1`, the figures for the CC50 in data set [1], in [2] and in [4] were 34 µM, 38 µM and 64 µM, respectively. Moreover, the selectivity ratio in data set [3] is 1.68; in data set [5], 1.88.
Consider `O=C(c1ccc(F)cc1)[C@@H]1Cc2c(ccc3ccccc23)O1`, for which the CC50 was 27 µM in data set [1], 29 µM in [2] and 54 µM in [4]. In addition, the selectivity ratio in [3] came to 1.86; in [5], 2.
On to `O=C(c1ccco1)[C@@H]1Cc2c(ccc3ccccc23)O1`, for which the CC50 in data set [1] worked out at 34 µM; in [2], 37 µM; in data set [4], 51 µM. The selectivity ratio is 1.38 in data set [3] and 1.5 in data set [5].
Turning to `O=C(c1ccccc1)[C@H]1Oc2ccc3ccccc3c2[C@@H]1c1ccc(Br)cc1`, the CC50 in [1] turned out to be 63 µM; in data set [2], 56 µM; in [4] it was 77 µM. Also, the values for the selectivity ratio in data set [3] and in data set [5] were 1.37 and 1.22, respectively.
Consider `O=C(c1ccccc1)[C@H]1Oc2ccc3ccccc3c2[C@@H]1C1CCCCC1`, for which the values for the CC50 in [1], in [2] and in data set [4] were 46 µM, 42 µM and 74 µM, respectively. For the same molecule, the selectivity ratio in data set [3] amounted to 1.76; in data set [5] it was 1.6.
